SIAE primary: inhibitors of human sialic acid acetylesterase SIAE; Q9HAT2; SIAE FP-Rh probe binding, fluorescence polarization; inhibition, % at 9.66 µM; actives 0.69% (n = 370,000);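 active means inhibition above a cutoff: mean of compounds within the control limits plus 3 SD of those, cut at about 17% in these data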
Target sequence (Q9HAT2 whole entry, looked up): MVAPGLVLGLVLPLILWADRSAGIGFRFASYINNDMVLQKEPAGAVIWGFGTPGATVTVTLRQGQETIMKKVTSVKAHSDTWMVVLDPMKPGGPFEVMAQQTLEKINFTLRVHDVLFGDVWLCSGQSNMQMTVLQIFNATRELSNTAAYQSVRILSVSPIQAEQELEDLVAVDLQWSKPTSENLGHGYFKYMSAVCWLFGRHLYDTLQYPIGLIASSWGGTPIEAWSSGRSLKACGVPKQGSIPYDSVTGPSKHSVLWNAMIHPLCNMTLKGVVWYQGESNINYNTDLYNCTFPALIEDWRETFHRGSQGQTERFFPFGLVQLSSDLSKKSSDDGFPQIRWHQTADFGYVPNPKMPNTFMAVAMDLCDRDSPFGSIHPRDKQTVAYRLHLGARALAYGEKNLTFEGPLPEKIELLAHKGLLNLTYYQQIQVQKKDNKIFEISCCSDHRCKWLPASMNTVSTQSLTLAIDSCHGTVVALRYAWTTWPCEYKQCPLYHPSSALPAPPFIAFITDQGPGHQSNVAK
ABHD4 inh: inhibits mouse alpha/beta hydrolase domain 4; purified mABHD4, FP-Rh probe fluorescence polarization; inhibition, % at 8.92 µM; actives 0.54% (n = 370,000); AID 720543;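 active means inhibition exceeding the mean over every tested compound plus 3 SD, cut at about 30% in these data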
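Test system: mouse ABHD4 enzyme, wild type. Reagent: FP-Rh fluorescent activity-based probe, added after compound pre-incubation. Timing: pre-incubation 45 min, probe exposure 60 min, at 25 °C. Technique: FP readout, ex 525 nm / em 598 nm. Benchmarks: high control S159A mutant with DMSO, low control median of compound wells.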
HTRA1 inhibitor: HTRA1 (human) protease inhibition. AID 504803. recombinant HTRA1, FP-rhodamine activity-based probe, fluorescence polarization. Q92743. actives 0.5% (n = 340,000). inhibition, % at 5.96 µM; in the data active means inhibition above about 36%
PAD4 FP inh: blocks human protein arginine deiminase 4; AID 485272; recombinant PAD4, RCA probe fluorescence polarization; inhibition, % at 6.36 µM; Q9UM07; actives 0.41% (n = 330,000);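 active means percent inhibition above a cutoff equal to the mean of all tested compounds plus 3 SD, cut at about 15% in these data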
TCR CD3 inh: blocks the human TCR-CD3 interaction; TAMRA-labeled TCR probe fluorescence, biochemical; inhibition, % at 9.4 µM; actives 0.37% (n = 360,000); AID 651800; in the data active means inhibition above about 19%;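 further: recombinant mutant TCR 2C K166C tagged with TAMRA read by polarization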
PRMT1 inh: blocks human protein arginine methyltransferase 1. Q99873. recombinant PRMT1, activity-based probe fluorescence polarization. inhibition, % at 2.79 µM. actives 1.3% (n = 370,000);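 active means inhibition above about 21% made by adding two undisclosed values, limit read from the data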
PRMT1 inh conf: confirmation of human PRMT1 inhibitors; shares compounds with PRMT1 inh; recombinant His-PRMT1, activity-based probe fluorescence polarization; inhibition, % at 2.79 µM; actives 42% (n = 3,300); AID 687036;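 active means mean inhibition across replicates above the hit cutoff derived for the earlier primary screen, cut at about 22% in these data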
A number is an active result; i = inactive; nt = no result shown. Sampled rows, rich in hits. Any-hit rate of the full collection: about 2.9%.

SMILES	SIAE primary	ABHD4 inh	HTRA1 inhibitor	PAD4 FP inh	TCR CD3 inh	PRMT1 inh	PRMT1 inh conf
COC(=O)[C@]12C[C@H](CC(=O)NCCC(C)C)C(=O)N(Cc3cccc4ccccc34)C1=C[C@H](C(C)C)O[C@@H]2C1CC1	i	i	nt	nt	nt	i	nt
O=C1NC2c3c(I)sc(I)c3C(=O)C2O1 (centres undefined)	i	i	i	nt	i	47.2	i
CCOC(=O)c1cc(-c2ccc(F)cc2)n(CC(=O)NCc2cccnc2)c1C	i	i	i	i	i	28	i
CCOC(=O)C1=C(O)/C(=C/c2ccc(CNC(=O)C(=O)Nc3ccc(C)cc3)o2)N=C1C	i	i	i	i	i	48.1	i
O=[N+]([O-])c1cc2c(cc1/C=N/NS(=O)(=O)c1ccc(Br)cc1)OCO2	i	i	nt	i	i	34.2	i
COc1ccc(-n2c(COc3ccc(C)cc3)nnc2SCC(=O)c2ccc(-c3ccccc3)cc2)cc1	i	i	nt	nt	nt	i	nt
CCOc1ccc(NC(=S)NS(=O)(=O)c2cc(Br)ccc2OCC)cc1	i	i	nt	i	i	i	nt
C/C(=N\Nc1ccccn1)c1ccc2c(c1)OCO2	i	i	i	i	i	i	nt
O=C(N/N=C\C=C\c1ccc([N+](=O)[O-])o1)c1cccs1	i	i	i	nt	i	31	i
O=C(CSc1nnc(-c2cccs2)o1)c1cccc([N+](=O)[O-])c1	i	i	nt	nt	nt	i	nt
S=c1[nH]c(-c2ccc(Cl)cc2)cs1	i	i	i	i	i	30.6	54.3
COc1cc(OC)c(C2N(C)c3ccccc3N2C)cc1OC	nt	nt	nt	i	nt	nt	nt
COC(=O)[C@]12C[C@H](CC(=O)NCc3ccc(OC)c(OC)c3)C(=O)N(CCC3=CCCCC3)C1=C[C@H](C1CCCC1)O[C@@H]2C	i	i	nt	nt	nt	i	nt
Cc1cc(-c2n[nH]c(=S)n2/N=C/C(Cl)=C/c2ccccc2)n[nH]1	i	i	i	i	i	25.9	i
COCCNC(=O)C1CCCN(C(=O)c2oc3ccccc3c2C)CC1 (centres undefined)	i	i	nt	nt	i	45.8	i
Cc1ccc(S(=O)(=O)NCC2(c3ccccc3)CCN(C)CC2)cc1	i	i	i	nt	i	i	nt
COc1ccc(N2C(=O)CC(NC3CCCCNC3=O)C2=O)cc1 (centres undefined)	i	i	i	i	i	27.9	i
OCC(O)C(O)C(O)C(O)C1NCCS1 (centres undefined)	i	i	i	i	i	31.8	i
c1cc(CNCC2CCCO2)ccn1 (centres undefined)	i	i	i	i	i	i	nt
COc1ccc(CN(C(=O)Cc2c[nH]c3ccccc23)C(C(=O)NC2CCCCC2)c2ccc(C)o2)cc1 (centres undefined)	i	i	i	i	i	i	nt
COc1ccc(C(=O)/C=C/C(=O)N(CC(=O)NC2CCCCC2)Cc2cccs2)c(O)c1	i	i	i	i	i	38	65
COc1cccc(NC(=O)c2ccc(-c3ccc([N+](=O)[O-])cc3)o2)c1	i	i	i	i	i	i	nt
CCOC(=O)c1cc2c(ccn2C)n1CC(=O)N(Cc1ccccc1)c1ccccc1	i	i	i	i	i	29.4	i
O=C(CCCN1CCN(c2ccccc2)CC1)c1ccc(F)cc1	i	i	i	nt	i	i	nt
Brc1ccc2[nH]c3nc(SCCN4CCOCC4)nnc3c2c1	i	i	i	i	i	i	nt
COC(OC)c1nc(SCC(=O)Nc2cccc(Cl)c2)ncc1C(=O)O	i	i	i	i	i	27	i
CCC1CCc2sc(C(=O)OCC(=O)N(CCOC)c3c(N)n(Cc4ccccc4)c(=O)[nH]c3=O)cc2C1 (centres undefined)	i	i	i	i	i	i	nt
CCOC(=O)C1CCCN(C2CC(=O)N(c3cccc(C)c3)C2=O)C1 (centres undefined)	i	i	i	i	i	63.1	i
O=[N+]([O-])c1cnc(Sc2ccncn2)s1	i	i	i	i	i	25.8	30.6
O=C1C=C(C2OC(CO)C(O)C2O)C(=O)N1 (centres undefined)	i	i	i	nt	i	70.0	71.3
